Screens deposited in PubChem BioAssay by Broad Institute.
ARNT TACC3 PPI = disruptors of human ARNT/TACC3 interaction; Q9Y6A5; AlphaScreen His-ARNT PAS-B/GST-TACC3 binding, luminescence; TACC3 fragment carries E629A point mutation; inhibition, % at 9.99 µM; 390,000 compounds, 0.66% hits;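 active means mean inhibition of replicates at least 50% and at least half of replicates each reaching 50%; inconclusive means half or more replicates reach 50% but mean below 50%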;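 further: 0% = complete ARNT plus TACC3 wells and 100% = ARNT alone without TACC3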
S100A4 MyoIIA = blocks human S100A4 binding to myosin IIA peptide. S100A4/TAMRA-MyoIIA peptide fluorescence polarization. inhibition, % at 10.7 µM. P26447. 360,000 compounds, 0.14% hits;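 active means mean inhibition of at least 70% across replicates, with every replicate also reaching that level; inconclusive means mean inhibition reaches 70% but some replicates fall short; inactive means mean inhibition below 70%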
Target sequence (P26447 whole entry, looked up): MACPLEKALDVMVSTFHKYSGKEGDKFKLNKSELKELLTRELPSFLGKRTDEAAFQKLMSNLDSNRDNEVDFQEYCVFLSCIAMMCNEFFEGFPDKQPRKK
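assay system = human S100A4 monomer with TAMRA-labelled myosin IIA peptide | also added = labelled myosin peptide probe, 5 nM | incubation = 5 min between mix addition and reading | control set = DMSO and TFP controls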
rRNA inh HTS = selective bacterial rRNA inhibition in E. coli; GFP signal change (wild-type ribosome), % (no concentration beside the values); AID 720706; 350,000 compounds, 1.6% hits; E. coli WT GFP vs humanized-ribosome RFP mutants, fluorescence, 24 h; stronger effect = lower value; DMSO median 0, no signal -100;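 active means significant combined selectivity score with lowered wild-type GFP, culture density cut under 30%, mutant RFP and density less affected; inactive means any of these conditions unmet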
PGC1a acetyl inh = modulators of PGC1a acetylation. 350,000 compounds, 0.17% hits. inhibition, % at 15.6 µM. U2OS PGC1a acetylation, AlphaScreen anti-acetyl-lysine; with virally co-expressed GCN5 acetyltransferase. AID 651687;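 active means every replicate shows inhibition of at least 40%; inconclusive means mean inhibition at least 40% but some replicate below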;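 further: 0% = neutral control wells and 100% = positive control wells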
Casp6 inh = inhibitors of human caspase-6 | 350,000 compounds, 0.53% hits | P55212 | inhibition, % at 12.5 µM | purified caspase-6, Z-VEID-R110 cleavage fluorescence | AID 686996;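 active means mean inhibition across replicates at least about 35%, with every replicate also reaching that limit, limit read from the data; inconclusive means only one of the two criteria met; inactive means neither criterion met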;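 further: 0% = median of neutral control wells and 100% = no fluorescence left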
Target sequence (P55212 24-179 limits assumed): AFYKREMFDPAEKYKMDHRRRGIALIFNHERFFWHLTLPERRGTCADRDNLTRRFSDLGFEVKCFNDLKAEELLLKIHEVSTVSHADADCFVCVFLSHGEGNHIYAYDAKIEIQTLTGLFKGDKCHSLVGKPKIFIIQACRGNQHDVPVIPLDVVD
Target sequence (P55212 194-293 limits assumed): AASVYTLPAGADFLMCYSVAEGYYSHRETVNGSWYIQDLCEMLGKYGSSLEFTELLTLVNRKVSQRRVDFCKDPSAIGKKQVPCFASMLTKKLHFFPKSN
ERAP1 HTS inh = ERAP1 (human) enzyme inhibition; inhibition, % at 10.7 µM; AID 652197; Q9NZ08; 340,000 compounds, 0.15% hits; recombinant ERAP1, Leu-AMC fluorescence, 60 min;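 active means mean replicate inhibition of at least 30%, or all replicates individually reaching that 30% level; inactive means mean below 30% and not every replicate reaching it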;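 further: 0% = neutral control wells and 100% = L-leucinethiol positive control wells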
* marks the source's active call; other numbers are inactive results; ? = inconclusive; / = not tested or not shown. This is a sample that favours compounds with a hit; in the whole collection about 2.4% have one here.

SMILES	ARNT TACC3 PPI	S100A4 MyoIIA	rRNA inh HTS	PGC1a acetyl inh	Casp6 inh	ERAP1 HTS inh
O=C(CC(=O)Nc1nc(C23CC4CC(CC(C4)C2)C3)cs1)NCCO	-6.2	6.0	-9.1	1.4	2.5	1.2
O=C(NCC[C@H]1CC[C@@H](NC(=O)C2CC2)[C@H](CO)O1)c1cc(Cl)cc(Cl)c1	-3.5	0.0	-0.6	-5.4	-0.6	0.8
COc1ccccc1S(=O)(=O)N[C@H]1CC[C@@H](CC(=O)NCc2cc(F)cc(F)c2)O[C@@H]1CO	/	-65.7	1.7	2.5	0.7	-2.9
COC(=O)c1cccc(C(=O)N2CCCC(C(=O)c3cccc(OC(C)C)c3)C2)c1 (stereo unspecified)	1.4	-1.3	4.0	-0.5	39.4*	-0.8
COc1cccc(-c2cnc3c(c2)C(=O)N([C@H](C)CO)C[C@H](C)[C@@H](CN(C)Cc2ccc(F)cc2)O3)c1	10.8	-21.7	-0.7	-10.7	3.0	0.5
C[C@@H](NC(=O)C[C@H]1C[C@@H]2c3cc(NC(=O)CC4CC4)ccc3O[C@@H]2[C@H](CO)O1)c1ccccc1	-6.7	13.4	-1.3	-6.2	-0.3	-2.2
CC(C)CN1C(=O)NC2(CCCc3ccccc32)C1=O (stereo unspecified)	-2.2	10.1	-0.4	1.2	40.1*	-4.3
Cc1c(Cl)cccc1-c1ccc(CNCc2ccccn2)o1	63.7*	1.6	-51.1	/	-3.0	0.0
Cc1ccc([N+](=O)[O-])c(NC(=O)COC(=O)C2CC3CCCC(C2)C3=O)c1C (stereo unspecified)	-1.3	-3.9	27.5	/	-2.4	-0.1
COCC(=O)N(C)C[C@H]1Oc2ncc(Br)cc2C(=O)N([C@H](C)CO)C[C@@H]1C	-8.0	-6.2	-0.4	8.3	1.7	-0.7
Clc1ccccc1N1CCN(Cc2c[nH]c3ccccc23)CC1	7.3	-1.4	-45.0*	-14.1	2.5	0.5
COc1cc(/C=C2/CC/C(=C/c3ccc(O)c(OC)c3)C2=O)ccc1O	-0.6	-0.5	-7.4	18.2	-1.0	2.6
CN1c2ccccc2-c2nc3ccccc3n2C1c1ccncc1 (stereo unspecified)	/	1.0	-23.1*	-11.3	1.1	10.9
COc1ccc(NC(=O)N(C)C[C@@H]2Oc3ccc(NC(=O)CCN4CCOCC4)cc3CC(=O)N([C@@H](C)CO)C[C@H]2C)cc1	4.9	15.1	0.4	4.2	1.4	1.3
Cc1ccc(-c2c[n+](CC(=O)Nc3ccc(C)cc3C)c3n2CCC3)cc1	-1.6	-4.1	-33.1*	1.8	1.2	0.2
C[C@@H]1CCCCO[C@H](CN(C)Cc2ccc(C(F)(F)F)cc2)[C@H](C)CN([C@H](C)CO)C(=O)c2cc(NS(=O)(=O)c3cn(C)cn3)ccc2O1	-1.5	5.4	0.1	-3.2	3.1	0.5
COCCCNc1c2c3c(cccc3[nH]c1=O)C(=O)c1ccccc1-2	14.4	126.6*	64.5	8.2	-35.6	2.1
CO[C@@H]1CN(C)C(=O)c2cc(NC(=O)Nc3ccc(F)cc3)ccc2OC[C@H](C)NC[C@@H]1C	-6.1	7.9	-1.9	-8.4	1.0	-2.2
COc1ccc(C#Cc2ccc([C@H]3[C@H]4CN(S(=O)(=O)c5ccccc5)CCCCN4[C@H]3CO)cc2)cc1	-5.0	123.2*	7.6	-2.1	-3.1	1.6
O=C(CSc1n[nH]c(-c2ccncc2)n1)Nc1ccc(F)cc1	-1.1	3.2	-0.7	15.8	1.4	1.9
C=C1C(=O)C23CCC4C(C)(C(=O)OC)CCCC4(C)C2CCC1(O)C3 (stereo unspecified)	7.3	7.8	-36.6	76.3*	3.9	-1.6
Cc1noc(C)c1NC(=O)N(C)C[C@@H]1Oc2ccc(NC(=O)NC(C)C)cc2CC(=O)N([C@H](C)CO)C[C@H]1C	-6.7	1.2	2.1	-0.6	-2.9	-6.3
CCCC(=O)Nc1ccc2c(c1)OC[C@H](C)N(Cc1ccccc1)C[C@H](C)[C@@H](OC)CN(C)C2=O	/	9.8	-1.4	-5.6	1.6	0.3
O=C(N/C=C/c1ccco1)NCc1ccccc1	-2.5	-1.7	16.8	4.9	41.6*	9.5
CC(=O)Nc1ccc(-c2csc(Nc3cc(C)ccn3)n2)cc1	1.6	2.4	-47.8*	7.3	-0.5	-2.7
SMILES	ARNT TACC3 PPI	S100A4 MyoIIA	rRNA inh HTS	PGC1a acetyl inh	Casp6 inh	ERAP1 HTS inh
COc1cccc(NC(=O)C2CCC(CNS(=O)(=O)c3cccc4cccnc34)CC2)c1 (stereo unspecified)	-4.9	-1.0	-26.3*	-1.0	-1.5	-0.6
COc1ccc(Cn2nnnc2CN2CCC(O)(c3ccccc3F)CC2)cc1	-4.4	-2.7	0.1	3.4	-0.2	-0.1
CC(C)C(=O)Nc1ccc(-c2nc3ccccc3c(=O)o2)cc1	16.2*	-1.3	-10.5	-17.0	2.0	-1.5
Cc1ccc2c(c1)c1c(n2CC(O)CNC2CCCCC2)CCCC1 (stereo unspecified)	26.8	-2.1	-28.1	-17.0	49.5*	/
CC(=O)c1ccc(-c2c(C)cc3oc(=O)cc(-c4ccccc4)c3c2C)cc1	2.2	1.6	-21.8*	/	1.4	/
CN(C)CCCN(C(=O)CCS(=O)(=O)c1ccccc1)c1nc2cc3c(cc2s1)OCO3	-1.6	4.7	9.3	27.4	-12.6	4.1
O=C(Nc1ccc(-c2ccccc2)cc1)c1ccco1	-1.2	-5.4	2.2	0.2	2.1	40.8*
COc1ccc(NCC(=O)N/N=C2\CCc3ccccc32)cc1	-2.3	4.7	-0.6	/	2.1	-2.0
CC(=O)N1CN(CCCn2ccnc2)Cc2c1sc1c2CCCC1	17.9	/	/	1.1	/	/
CO[C@@H]1CN(C)C(=O)c2cc(NC(=O)C3CCOCC3)ccc2OC[C@@H](C)N(Cc2cccnc2)C[C@H]1C	0.6	2.6	3.9	14.0	/	/
Cc1ccn2cc(-c3cccc(S(=O)(=O)N4CCCC4)c3)nc2c1	-0.3	11.2	-24.9*	1.4	1.9	0.3
CNC[C@H]1OCCCC[C@H](C)Oc2ccc(NS(=O)(=O)c3ccc(C)cc3)cc2C(=O)N([C@@H](C)CO)C[C@@H]1C	/	-17.4	1.2	-5.0	3.2	1.0
CC1NC2(C(=O)N(Cc3ccccc3)c3ccccc32)C2C(=O)N(c3ccccc3)C(=O)C12 (stereo unspecified)	-1.7	85.6*	-7.3	-1.7	-0.9	2.6
COCC(=O)N1[C@H](CO)[C@@H]2c3ccccc3N(C(=O)c3ccncc3)C[C@@H]21	3.0	4.5	3.9	1.0	4.7	-2.7
COc1ccc(/C=C(/NC(=O)c2cccc([N+](=O)[O-])c2)C(=O)O)cc1	2.8	-10.6	9.4	/	3.2	-0.9
Cc1nc2c(nc1C)C(=O)c1ccccc1C2=O	5.8	-15.8	-24.1	-2.5	35.9*	1.8
COCC(=O)Nc1ccc2c(c1)[C@H]1C[C@H](CC(=O)NCc3cccc(F)c3)O[C@@H](CO)[C@H]1O2	-6.8	-6.3	1.8	14.4	2.0	-0.2
